In experiment [1] the target is T1, CDC7/DBF4 (Cell division cycle 7-related protein kinase/Activator of S phase kinase) (Homo sapiens, UniProt O00311). Kind of experiment: Inhibition of human CDC7/DBF4 expressed using baculovirus expression system assessed as [33P]gamma-ATP incorporation into substrate after 60 mins by gamma counting.
The next experiment has as its system HCT-116. Kind of experiment: Cytotoxicity against human HCT116 cells after 3 days by CellTitre Glo assay. Format: functional, cell-based. As to conditions: HCT-116, 72 h. In short, it runs like this:
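HCT-116 cells seeded at 3000 cells per well and held 24 h at 37 °C. Next day, treated with serial dilutions of inhibitor. After 3 days, an equal volume of Cell Titer GLO was added and luminescence read. EC50 derived from the viability readout.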

The target of experiment [2] is T1, CDC7/DBF4 (Cell division cycle 7-related protein kinase/Activator of S phase kinase). Nature of the experiment: Inhibition of CDC7/DBF4-mediated MCM2 phosphorylation in human HCT116 cells after 6 hrs by spectrophotometric analysis. Type of experiment: cell-based, HCT-116.

This is an account of results in ChEMBL document CHEMBL1955846, “Aminopyrimidinone cdc7 kinase inhibitors” (Bioorg Med Chem Lett, 2012).

T1 sequence (Q9UBU7 whole entry): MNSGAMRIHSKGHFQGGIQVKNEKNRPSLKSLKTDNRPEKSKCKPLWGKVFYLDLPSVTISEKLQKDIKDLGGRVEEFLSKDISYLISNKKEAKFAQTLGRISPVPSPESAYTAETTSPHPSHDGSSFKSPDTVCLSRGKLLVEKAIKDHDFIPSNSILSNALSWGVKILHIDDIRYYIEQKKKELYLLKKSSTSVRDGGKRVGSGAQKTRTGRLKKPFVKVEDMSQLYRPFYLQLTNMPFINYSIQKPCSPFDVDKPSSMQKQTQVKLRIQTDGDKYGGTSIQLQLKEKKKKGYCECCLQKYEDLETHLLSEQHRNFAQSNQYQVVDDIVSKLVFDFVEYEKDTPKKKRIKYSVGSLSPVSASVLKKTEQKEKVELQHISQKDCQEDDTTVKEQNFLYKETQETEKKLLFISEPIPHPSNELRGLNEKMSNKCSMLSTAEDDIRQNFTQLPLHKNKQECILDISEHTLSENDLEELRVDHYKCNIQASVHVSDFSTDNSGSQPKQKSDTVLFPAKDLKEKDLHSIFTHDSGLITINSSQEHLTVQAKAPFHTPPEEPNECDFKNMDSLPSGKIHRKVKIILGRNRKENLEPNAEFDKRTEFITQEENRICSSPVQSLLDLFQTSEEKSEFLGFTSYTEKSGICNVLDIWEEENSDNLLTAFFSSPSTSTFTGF
T1 sequence (O00311 whole entry): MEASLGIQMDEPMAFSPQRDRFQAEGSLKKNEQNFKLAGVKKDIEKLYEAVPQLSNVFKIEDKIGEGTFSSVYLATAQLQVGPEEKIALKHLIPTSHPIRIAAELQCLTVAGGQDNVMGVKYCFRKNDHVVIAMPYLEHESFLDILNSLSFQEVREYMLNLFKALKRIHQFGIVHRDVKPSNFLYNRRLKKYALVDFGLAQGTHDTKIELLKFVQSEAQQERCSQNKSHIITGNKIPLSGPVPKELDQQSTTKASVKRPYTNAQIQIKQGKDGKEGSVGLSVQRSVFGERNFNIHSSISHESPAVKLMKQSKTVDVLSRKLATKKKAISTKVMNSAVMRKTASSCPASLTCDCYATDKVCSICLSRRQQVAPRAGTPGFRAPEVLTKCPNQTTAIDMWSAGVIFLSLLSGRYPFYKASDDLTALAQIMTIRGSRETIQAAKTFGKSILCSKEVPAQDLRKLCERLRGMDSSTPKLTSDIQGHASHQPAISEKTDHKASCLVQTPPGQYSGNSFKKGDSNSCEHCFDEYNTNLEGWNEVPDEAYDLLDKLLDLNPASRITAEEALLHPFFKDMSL

By Ki is commonly meant a dissociation constant, usually derived from enzyme kinetics or from competition with a known ligand. Usually EC50 stands for the concentration at which the effect is half-maximal. Low values mean a more potent agent, high ones a less potent agent. Regarding `CN(c1nc(-c2c[nH]c3ncccc23)cc(=O)[nH]1)C1CCCCC1`, the Ki in experiment [1] stood at 0.09 nM. Moreover, the EC50 amounted to 106 nM with HCT-116 and 15 nM in experiment [2].

In the case of `O=c1cc(NC2CCCCC2)cc(-c2c[nH]c3ncccc23)[nH]1`, the Ki in experiment [1] turned out to be 1.1 nM.

Turning to `O=c1cc(-c2cccnc2)nc(NC2CCCCC2)[nH]1`, the Ki in experiment [1] is over 1200 nM.

With `O=c1nc(-c2c[nH]c3ncccc23)nc(NC2CCCCC2)[nH]1`, the Ki in experiment [1] amounted to 0.3 nM.

For the molecule `O=c1cc(-c2c[nH]c3ncccc23)nc(N2CCOCC2)[nH]1`, the Ki in experiment [1] is 0.18 nM. In addition, the EC50 in the experiment on HCT-116 was 450 nM; in experiment [2], 300 nM.

Turning to `O=c1cc(-c2c[nH]c3ncccc23)nc(NC2CCOCC2)[nH]1`, the Ki in experiment [1] turned out to be 0.14 nM. The EC50 was found to be 2460 nM with HCT-116 and 300 nM in experiment [2].

Consider `Nc1nccc(-c2cc(=O)[nH]c(NC3CCCCC3)n2)n1`, for which, in experiment [1], the Ki came to 5 nM.

Regarding `COCCN(CCOC)c1nc(-c2c[nH]c3ncccc23)cc(=O)[nH]1`, the Ki in experiment [1] was determined as 0.18 nM. Further, the EC50 with HCT-116 came to 2210 nM; in experiment [2], 60 nM.

Regarding `O=c1cc(-c2ccccc2)nc(NC2CCCCC2)[nH]1`, the Ki in experiment [1] was 230 nM.

Take `O=c1cc(-c2c[nH]c3ncccc23)cc(NC2CCCCC2)[nH]1`: in experiment [1], the Ki was determined as 0.5 nM.

On to `Oc1cc(NC2CCCCC2)nc(-c2c[nH]c3ncccc23)c1`, for which the Ki in experiment [1] stood at 5.4 nM.

Regarding `O=c1cc(-c2c[nH]c3ncccc23)nc(NCc2ccccc2)[nH]1`, the Ki in experiment [1] is under 0.07 nM. Moreover, the EC50 came out at 122 nM in the experiment on HCT-116 and 180 nM in experiment [2].

For the molecule `O=c1cc(-c2c[nH]c3ncccc23)nc(NC(c2ccccc2)c2ccccc2)[nH]1`, in experiment [1], the Ki was 328 nM.

`O=c1cc(-c2c[nH]c3ncccc23)nc(NC2CCCCC2)[nH]1`: the Ki in experiment [1] was under 0.07 nM. Besides, the figures for the EC50 (in the experiment with HCT-116; in experiment [2]) were 103 nM and 60 nM, respectively.

As to `O=c1cc(-c2ccc3[nH]ncc3c2)nc(NC2CCCCC2)[nH]1`, the Ki in experiment [1] was 0.5 nM.

With `O=c1cc(-c2c[nH]c3ncccc23)nc(-c2ccccc2)[nH]1`, the Ki in experiment [1] was 0.25 nM. Also, the EC50 with HCT-116 was 830 nM; in experiment [2], 410 nM.

On to `COC1CCN(c2nc(-c3c[nH]c4ncccc34)cc(=O)[nH]2)CC1`, for which the Ki in experiment [1] amounted to 0.2 nM. The EC50 with HCT-116 was determined as 520 nM; in experiment [2] it was 300 nM.

With `O=c1cc(-c2c[nH]c3ncccc23)nc(N2CCC(O)CC2)[nH]1`, the Ki in experiment [1] stood at 0.2 nM. The EC50 with HCT-116 was 6190 nM; in experiment [2], 1780 nM.

Regarding `O=c1cc(-c2c[nH]c3ncccc23)nc(Nc2ccccc2)[nH]1`, the Ki in experiment [1] stood at 0.12 nM. Also, the EC50 with HCT-116 was 443 nM; in experiment [2] it was 143 nM.

In the case of `O=c1nc(-c2c[nH]c3ncccc23)cc(NC2CCCCC2)[nH]1`, the Ki in experiment [1] stood at 1.4 nM.

Regarding `CN1CCC(Nc2nc(-c3c[nH]c4ncccc34)cc(=O)[nH]2)CC1`, the inhibition constant (Ki) in experiment [1] was determined as 0.11 nM. In addition, the EC50 with HCT-116 is 7370 nM; in experiment [2] it was 2610 nM.

In the case of `O=c1cc(-c2cn[nH]c2)nc(NC2CCCCC2)[nH]1`, the Ki in experiment [1] is 15 nM.
